Experimental data reported in ChEMBL document CHEMBL1914394, “Synthesis and spectroscopic characterization of 4-butoxyethoxy-N-octadecyl-1,8-naphthalimide as a new fluorescent probe for the determination of proteins” (Bioorg Med Chem Lett, 2011).

Experiments:
[1] = target: T1, Albumin (Bos taurus, UniProt P02769); assay: Binding affinity to bovine serum albumin assessed as decrease in fluorescence intensity at 1.5 x 10^-5 mol/L at pH 7.4 by fluorescence spectroscopy in presence of Na+ cations; format: ADME; settings: cattle, isolated protein, pH 7.4, 15 µM
T1 sequence (P02769 whole entry): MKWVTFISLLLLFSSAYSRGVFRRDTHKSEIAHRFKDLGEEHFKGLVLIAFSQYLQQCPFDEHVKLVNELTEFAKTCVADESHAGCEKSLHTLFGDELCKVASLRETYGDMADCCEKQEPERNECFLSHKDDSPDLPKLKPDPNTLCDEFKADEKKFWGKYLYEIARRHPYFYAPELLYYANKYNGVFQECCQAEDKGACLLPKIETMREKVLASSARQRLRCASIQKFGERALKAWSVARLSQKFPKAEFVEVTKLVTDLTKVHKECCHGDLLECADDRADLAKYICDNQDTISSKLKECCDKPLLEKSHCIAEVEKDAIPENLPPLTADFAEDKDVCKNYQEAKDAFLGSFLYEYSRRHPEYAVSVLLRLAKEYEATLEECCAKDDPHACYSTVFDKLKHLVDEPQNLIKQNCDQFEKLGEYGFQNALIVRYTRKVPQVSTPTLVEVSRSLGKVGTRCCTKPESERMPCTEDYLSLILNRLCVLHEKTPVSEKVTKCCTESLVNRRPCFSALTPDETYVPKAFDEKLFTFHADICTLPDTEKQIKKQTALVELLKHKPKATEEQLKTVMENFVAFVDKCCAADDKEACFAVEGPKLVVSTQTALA
Summary of the method: (§1)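 Fluorescence of the BON–BSA system in HCl–Tris pH 7.4 recorded with each interfering ion or amino acid added at different concentrations. Excitation 373 nm; emission scanned 390–550 nm; intensity change noted.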

[2] = target: T1, Albumin; assay: Binding affinity to bovine serum albumin assessed as quenching constant at pH 7.4 at 293K by fluorescence spectroscopic analysis; format: ADME; settings: cattle, isolated protein
Summary of the method: (§2)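 Quenching series of BSA with rising BON levels in HCl–Tris pH 7.4, run at four temperatures. KSV comes from the F0/F versus [BON] Stern–Volmer plot. The bimolecular quenching rate constant is calculated as Kq = KSV/τ0, with a biopolymer fluorescence lifetime τ0 of 10^-8 s.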

[3] = target: T1, Albumin; assay: Binding affinity to bovine serum albumin assessed as stem-volmer quenching constant at pH 7.4 at 298K by fluorescence spectroscopic analysis; format: ADME; settings: cattle, isolated protein
Summary of the method: (§3)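 BSA intrinsic fluorescence titrated with increasing BON in HCl–Tris buffer, pH 7.4, at each of four temperatures. F0/F (without/with BON) plotted against BON concentration; the Stern–Volmer quenching constant KSV is taken from the linear fit.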

[4] = target: T1, Albumin; assay: Binding affinity to bovine serum albumin assessed as stem-volmer quenching constant at pH 7.4 at 293K by fluorescence spectroscopic analysis; format: ADME; settings: cattle, isolated protein; summary of the method: as §3
[5] = target: T1, Albumin; assay: Binding affinity to bovine serum albumin assessed as quenching constant at pH 7.4 at 298K by fluorescence spectroscopic analysis; format: ADME; settings: cattle, isolated protein; summary of the method: as §2
[6] = target: T1, Albumin; assay: Binding affinity to bovine serum albumin assessed as stem-volmer quenching constant at pH 7.4 at 303K by fluorescence spectroscopic analysis; format: ADME; settings: cattle, isolated protein; summary of the method: as §3
[7] = target: T1, Albumin; assay: Binding affinity to bovine serum albumin assessed as quenching constant at pH 7.4 at 303K by fluorescence spectroscopic analysis; format: ADME; settings: cattle, isolated protein; summary of the method: as §2
[8] = target: T1, Albumin; assay: Binding affinity to bovine serum albumin assessed as stem-volmer quenching constant at pH 7.4 at 308K by fluorescence spectroscopic analysis; format: ADME; settings: cattle, isolated protein; summary of the method: as §3
[9] = target: T1, Albumin; assay: Binding affinity to bovine serum albumin assessed as quenching constant at pH 7.4 at 308K by fluorescence spectroscopic analysis; format: ADME; settings: cattle, isolated protein; summary of the method: as §2
[10] = target: T1, Albumin; assay: Binding affinity to bovine serum albumin assessed as binding constant at pH 7.4 at 293K by fluorescence spectroscopic analysis; format: ADME; settings: cattle, isolated protein
Summary of the method: (§4)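 BSA fluorescence quenched by BON in HCl–Tris, pH 7.4, at four temperatures. Binding constants come from fitting the quenching data to the modified Stern–Volmer equation.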

[11] = target: T1, Albumin; assay: Binding affinity to bovine serum albumin assessed as binding constant at pH 7.4 at 298K by fluorescence spectroscopic analysis; format: ADME; settings: cattle, isolated protein; summary of the method: as §4
[12] = target: T1, Albumin; assay: Binding affinity to bovine serum albumin assessed as binding constant at pH 7.4 at 303K by fluorescence spectroscopic analysis; format: ADME; settings: cattle, isolated protein; summary of the method: as §4
[13] = target: T1, Albumin; assay: Binding affinity to bovine serum albumin assessed as binding constant at pH 7.4 at 308K by fluorescence spectroscopic analysis; format: ADME; settings: cattle, isolated protein; summary of the method: as §4
[14] = target: T1, Albumin; assay: Binding affinity to bovine serum albumin assessed as decrease in fluorescence intensity at 10^-5 mol/L at pH 7.4 at 298K by fluorescence spectroscopy in presence of warfarin; format: ADME; parameters: scale not given: the % may be the effect or the level left; settings: cattle, isolated protein, pH 7.4, 10 µM
Summary of the method: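 Site-marker displacement by fluorescence titration: BON and BSA held at a 10:1 molar ratio, then warfarin added stepwise to the mixture. Excitation 280 nm; emission recorded 290–400 nm.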

[15] = target: T1, Albumin; assay: Binding affinity to bovine serum albumin assessed as decrease in fluorescence intensity peak1 at 1.71 x 10^-5 mol/L at pH 7.4 at 293K by three-dimensional fluorescence spectroscopy analysis; format: ADME; parameters: scale not given: the % may be the effect or the level left; settings: cattle, isolated protein, pH 7.4, 17.1 µM
[16] = target: T1, Albumin; assay: Binding affinity to bovine serum albumin assessed as decrease in fluorescence intensity peak2 at 1.71 x 10^-5 mol/L at pH 7.4 at 293K by three-dimensional fluorescence spectroscopy analysis; format: ADME; parameters: scale not given: the % may be the effect or the level left; settings: cattle, isolated protein, pH 7.4, 17.1 µM
[17] = target: T1, Albumin; assay: Binding affinity to bovine serum albumin assessed as decrease in fluorescence intensity at 1.5 x 10^-5 mol/L at pH 7.4 by fluorescence spectroscopy in presence of Zn2+ cations; format: ADME; settings: cattle, isolated protein, pH 7.4, 15 µM; summary of the method: as §1
[18] = target: T1, Albumin; assay: Binding affinity to bovine serum albumin assessed as decrease in fluorescence intensity at 1.5 x 10^-5 mol/L at pH 7.4 by fluorescence spectroscopy in presence of Pb2+ cations; format: ADME; settings: cattle, isolated protein, pH 7.4, 15 µM; summary of the method: as §1
[19] = target: T1, Albumin; assay: Binding affinity to bovine serum albumin assessed as decrease in fluorescence intensity at 1.5 x 10^-5 mol/L at pH 7.4 by fluorescence spectroscopy in presence of Ni2+ cations; format: ADME; settings: cattle, isolated protein, pH 7.4, 15 µM; summary of the method: as §1
[20] = target: T1, Albumin; assay: Binding affinity to bovine serum albumin assessed as decrease in fluorescence intensity at 1.5 x 10^-5 mol/L at pH 7.4 by fluorescence spectroscopy in presence of Mo6+ cations; format: ADME; settings: cattle, isolated protein, pH 7.4, 15 µM; summary of the method: as §1
[21] = target: T1, Albumin; assay: Binding affinity to bovine serum albumin assessed as decrease in fluorescence intensity at 1.5 x 10^-5 mol/L at pH 7.4 by fluorescence spectroscopy in presence of Mg2+ cations; format: ADME; settings: cattle, isolated protein, pH 7.4, 15 µM; summary of the method: as §1
[22] = target: T1, Albumin; assay: Binding affinity to bovine serum albumin assessed as decrease in fluorescence intensity at 1.5 x 10^-5 mol/L at pH 7.4 by fluorescence spectroscopy in presence of Fe3+ cations; format: ADME; settings: cattle, isolated protein, pH 7.4, 15 µM; summary of the method: as §1
[23] = target: T1, Albumin; assay: Binding affinity to bovine serum albumin assessed as decrease in fluorescence intensity at 1.5 x 10^-5 mol/L at pH 7.4 by fluorescence spectroscopy in presence of Cu2+ cations; format: ADME; settings: cattle, isolated protein, pH 7.4, 15 µM; summary of the method: as §1
[24] = target: T1, Albumin; assay: Binding affinity to bovine serum albumin assessed as decrease in fluorescence intensity at 1.5 x 10^-5 mol/L at pH 7.4 by fluorescence spectroscopy in presence of Cr3+ cations; format: ADME; settings: cattle, isolated protein, pH 7.4, 15 µM; summary of the method: as §1
[25] = target: T1, Albumin; assay: Binding affinity to bovine serum albumin assessed as decrease in fluorescence intensity at 1.5 x 10^-5 mol/L at pH 7.4 by fluorescence spectroscopy in presence of Mn2+ cations; format: ADME; settings: cattle, isolated protein, pH 7.4, 15 µM; summary of the method: as §1
[26] = target: T1, Albumin; assay: Binding affinity to bovine serum albumin assessed as decrease in fluorescence intensity at 1.5 x 10^-5 mol/L at pH 7.4 by fluorescence spectroscopy in presence of K+ cations; format: ADME; settings: cattle, isolated protein, pH 7.4, 15 µM; summary of the method: as §1
[27] = target: T1, Albumin; assay: Binding affinity to bovine serum albumin assessed as decrease in fluorescence intensity at 1.5 x 10^-5 mol/L at pH 7.4 by fluorescence spectroscopy in presence of Ca2+ cations; format: ADME; settings: cattle, isolated protein, pH 7.4, 15 µM; summary of the method: as §1
[28] = target: T1, Albumin; assay: Binding affinity to bovine serum albumin assessed as decrease in fluorescence intensity at 1.5 x 10^-5 mol/L at pH 7.4 by fluorescence spectroscopy in presence of Br- anions; format: ADME; settings: cattle, isolated protein, pH 7.4, 15 µM; summary of the method: as §1
[29] = target: T1, Albumin; assay: Binding affinity to bovine serum albumin assessed as decrease in fluorescence intensity at 1.5 x 10^-5 mol/L at pH 7.4 by fluorescence spectroscopy in presence of Cl- anions; format: ADME; settings: cattle, isolated protein, pH 7.4, 15 µM; summary of the method: as §1
[30] = target: T1, Albumin; assay: Binding affinity to bovine serum albumin assessed as decrease in fluorescence intensity at 1.5 x 10^-5 mol/L at pH 7.4 by fluorescence spectroscopy in presence of SO42+ anions; format: ADME; settings: cattle, isolated protein, pH 7.4, 15 µM; summary of the method: as §1
[31] = target: T1, Albumin; assay: Binding affinity to bovine serum albumin assessed as decrease in fluorescence intensity at 1.5 x 10^-5 mol/L at pH 7.4 by fluorescence spectroscopy in presence of PO42+ anions; format: ADME; settings: cattle, isolated protein, pH 7.4, 15 µM; summary of the method: as §1
[32] = target: T1, Albumin; assay: Binding affinity to bovine serum albumin assessed as decrease in fluorescence intensity at 1.5 x 10^-5 mol/L at pH 7.4 by fluorescence spectroscopy in presence of lysine; format: ADME; settings: cattle, isolated protein, pH 7.4, 15 µM; summary of the method: as §1
[33] = target: T1, Albumin; assay: Binding affinity to bovine serum albumin assessed as decrease in fluorescence intensity at 1.5 x 10^-5 mol/L at pH 7.4 by fluorescence spectroscopy in presence of tryptophane; format: ADME; settings: cattle, isolated protein, pH 7.4, 15 µM; summary of the method: as §1
[34] = target: T1, Albumin; assay: Binding affinity to bovine serum albumin assessed as decrease in fluorescence intensity at 1.5 x 10^-5 mol/L at pH 7.4 by fluorescence spectroscopy in presence of tyrosine; format: ADME; settings: cattle, isolated protein, pH 7.4, 15 µM; summary of the method: as §1
[35] = target: T1, Albumin; assay: Binding affinity to bovine serum albumin assessed as decrease in fluorescence intensity at 1.5 x 10^-5 mol/L at pH 7.4 by fluorescence spectroscopy in presence of glycine; format: ADME; settings: cattle, isolated protein, pH 7.4, 15 µM; summary of the method: as §1
[36] = target: T1, Albumin; assay: Binding affinity to bovine serum albumin assessed as decrease in fluorescence intensity at 1.5 x 10^-5 mol/L at pH 7.4 by fluorescence spectroscopy in presence of proline; format: ADME; settings: cattle, isolated protein, pH 7.4, 15 µM; summary of the method: as §1
[37] = target: T1, Albumin; assay: Binding affinity to bovine serum albumin assessed as quenching constant at pH 7.4 at 293K by fluorescence spectroscopy; settings: cattle, isolated protein

In the case of `CCCCCCCCCCCCCCCCCCN1C(=O)c2cccc3c(OCCOCCCC)ccc(c23)C1=O`, the Activity [1] is reported as “Not Active”, the Kq [2] is reported as 9.4 ×10¹¹ L/mol/s and the KSV [3] is reported as 9.03 ×10³ L/mol. For the same molecule, the KSV [4] was 9.4 ×10³ L/mol, the Kq [5] was 9.03 ×10¹¹ L/mol/s and the KSV [6] was 8.76 ×10³ L/mol. It also gave a Kq [7] of 8.76 ×10¹¹ L/mol/s, a KSV [8] of 8.54 ×10³ L/mol and a Kq [9] of 8.54 ×10¹¹ L/mol/s. It also gave a Kb [10] of 3.89 ×10³ L/mol, a Kb [11] of 2.82 ×10³ L/mol and a Kb [12] of 2.12 ×10³ L/mol. It also gave a Kb [13] of 1.77 ×10³ L/mol, an Activity [14] of 42% and an Activity [15] of 25.16%. The Activity [16] was 37.24%, the Activity [17] was “Not Active” and the Activity [18] was “Not Active”. The Activity [19] was “Not Active”, the Activity [20] was “Not Active” and the Activity [21] was “Not Active”. For the same molecule, the Activity [22] was “Not Active”, the Activity [23] was “Not Active” and the Activity [24] was “Not Active”. For the same molecule, the Activity [25] was “Not Active”, the Activity [26] was “Not Active” and the Activity [27] was “Not Active”. For the same molecule, the Activity [28] was “Active”, the Activity [29] was “Active” and the Activity [30] was “Active”. The Activity [31] was “Active”, the Activity [32] was “Active” and the Activity [33] was “Active”. For the same molecule, the Activity [34] was “Active”, the Activity [35] was “Active” and the Activity [36] was “Active”. The Activity [37] was “Active”.
